An excerpt weighted towards active compounds, which were near 12% of everything screened.
Arbovirus inh – antivirals against arbovirus infection, primary screen, cell-based, full library, 10K replicate subset; arbovirus infection cell-based antiviral screen; inhibition, % at 10 µM; 0.37% of 200,000 active; AID 1251, 2008; in the data active = inhibition above about 30%
L major viab – Leishmania major promastigote growth inhibition, primary screen; Leishmania major promastigotes, resazurin fluorescence viability; inhibition, % at 10 µM; 9% of 200,000 active;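 also: promastigotes grown with compound for 44 hours at 28 °C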
Wee1 stabilizer – Wee1 degradation inhibitors, primary screen, cell-based, HeLa, Wee1K328M-luciferase, luminescence | HeLa Luc-Wee1K328M stability; 100% = proteasome inhibitor MG132 effect | AID 1321, 2008 | reporter increase, % at 5 µM | Wee1-like protein kinase (Homo sapiens), P30291 | 1.2% of 220,000 active;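 active = activation above the mean of all tested compounds plus 3 SD, set per screening run, cut at about 8.8% in these data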;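 also: cells exposed to compound for 20 h before luminescence read; 0% = DMSO alone and 100% = MG132 at 30 µM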
Target sequence (P30291 whole entry K328M): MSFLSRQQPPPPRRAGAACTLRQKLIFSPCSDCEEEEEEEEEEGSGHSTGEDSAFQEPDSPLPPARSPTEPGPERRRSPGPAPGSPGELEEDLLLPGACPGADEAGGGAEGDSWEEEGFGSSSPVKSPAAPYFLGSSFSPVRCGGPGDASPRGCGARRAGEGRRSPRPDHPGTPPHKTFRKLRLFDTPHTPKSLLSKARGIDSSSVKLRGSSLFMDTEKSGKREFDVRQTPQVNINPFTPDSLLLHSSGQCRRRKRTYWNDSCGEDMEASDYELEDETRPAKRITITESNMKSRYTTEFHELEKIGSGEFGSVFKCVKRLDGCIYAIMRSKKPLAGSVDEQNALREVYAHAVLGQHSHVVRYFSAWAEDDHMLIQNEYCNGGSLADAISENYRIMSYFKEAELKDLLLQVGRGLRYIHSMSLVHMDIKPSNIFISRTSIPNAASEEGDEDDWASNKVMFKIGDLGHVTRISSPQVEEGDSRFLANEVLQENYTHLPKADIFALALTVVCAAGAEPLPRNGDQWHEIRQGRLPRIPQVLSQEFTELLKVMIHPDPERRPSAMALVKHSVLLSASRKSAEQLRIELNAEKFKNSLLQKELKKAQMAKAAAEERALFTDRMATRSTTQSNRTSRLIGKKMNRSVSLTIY
PKD1 kinase inh – inhibitors of human PKD1 kinase, biochemical, fluorescence polarization; Serine/threonine-protein kinase D1 (Homo sapiens), Q15139; PKD1 kinase fluorescence polarization assay; inhibition, % (test concentration not listed); 0.056% of 200,000 active; AID 797, 2007
CHOP inh – inhibitors of CHOP promoter induction, primary screen, cell-based, unfolded protein response, luciferase reporter; CHO-K1 CHOP-promoter luciferase, tunicamycin-induced, 15-18 h; inhibition, % at 10 µM; 3.8% of 220,000 active;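 active = compounds that reduced the stress-induced luciferase reporter signal by more than about 70% of percent inhibition, limit read from the data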;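 also: 0% = tunicamycin plus vehicle and 100% = wells without tunicamycin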
Rad51 HR inh – human RAD51 strand exchange inhibitors, primary screen, biochemical, fluorescence; AID 1385, 2008; hRad51 DNA strand exchange, fluorescence dequenching; inhibition, % at 10 µM; DNA repair protein RAD51 homolog 1 (Homo sapiens), Q06609; 0.085% of 200,000 active;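 active = inhibition above 40% at the single screening dose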;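 also: 0% = DMSO control wells and 100% = blanks with heterologous ssDNA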
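Material: hRad51 filaments on single-stranded DNA; Reagent: Donor/quencher-labelled 47-bp dsDNA substrate; Compound: 10 µM final, single point; Schedule: 37 °C 15-min filament assembly, 30-min compound preincubation, 15-min exchange; Technique: FRET fluorescence, excitation 485 nm, emission 520 nm; Benchmarks: control wells and blank wells on each plate.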
* hit, by the source's call. Rule as the data show it, unless noted: active = inhibition above about 50%; inactive = the rest.

How did C=C(C)c1cccc(C(C)(C)NC(=O)NC2CC(C)(C)NC(C)(C)C2)c1 do in these assays?
Arbovirus inh: 6; L major viab: -4; Wee1 stabilizer: -2; PKD1 kinase inh: 2; CHOP inh: 12; Rad51 HR inh: -315

Results for COc1cc2c(C(=O)N3CCN(c4cccc(Cl)c4)CC3)cn(CC(C)C)c(=O)c2cc1OC ?
Arbovirus inh: -34; L major viab: 58*; Wee1 stabilizer: 1; PKD1 kinase inh: -2; CHOP inh: 2; Rad51 HR inh: -7

What do the screens show for `N#CCc1nc2ccccc2c(=O)[nH]1`?
Wee1 stabilizer: 9; CHOP inh: -7

Results for COC(=O)c1nc(-c2ccccc2)oc1N1CCOCC1 ?
Arbovirus inh: 4; L major viab: -6; Wee1 stabilizer: -5; PKD1 kinase inh: 0; CHOP inh: 6; Rad51 HR inh: -9

Results for Oc1ccc(/C=N/Nc2nccnc2Cl)c(O)c1 ?
Arbovirus inh: -32; L major viab: 100*; Wee1 stabilizer: 10*; PKD1 kinase inh: -1; CHOP inh: 65; Rad51 HR inh: -10

What do the screens show for `C[N+](C)(C)CCO`?
CHOP inh: -14

How did COC(=O)c1ccccc1NC(=O)c1ccc(COc2ccc(C)c(C)c2)o1 do in these assays?
Arbovirus inh: 48*; L major viab: -1; Wee1 stabilizer: 0; PKD1 kinase inh: 2; CHOP inh: -19; Rad51 HR inh: 2

How did O=C1C(Cc2ccc3[nH]ccc3c2)NC(=S)N1c1ccccc1 (stereo unspecified) do in these assays?
Wee1 stabilizer: 0; CHOP inh: 4; Rad51 HR inh: 13

Results for O=C(N/N=C/c1ccc[nH]1)c1ccc([N+](=O)[O-])cc1 ?
Arbovirus inh: -6; L major viab: 79*; Wee1 stabilizer: -2; PKD1 kinase inh: -1; CHOP inh: -37

What do the screens show for `CCOC(=O)c1c(N)sc(C(O)(C(F)(F)F)C(F)(F)F)c1-c1ccc(F)cc1`?
Arbovirus inh: -35; L major viab: -2; Wee1 stabilizer: 0; PKD1 kinase inh: -2; CHOP inh: 78*; Rad51 HR inh: -5

What do the screens show for `C/C(CC(=O)Nc1ccc2c(c1)OCCO2)=N\NC(=O)C(=O)Nc1ccccc1C`?
Arbovirus inh: -3; L major viab: 2; Wee1 stabilizer: -3; PKD1 kinase inh: -2; CHOP inh: 5; Rad51 HR inh: 6

How did Fc1ccc(-c2n[nH]c(=S)c3ccccc23)cc1 do in these assays?
Arbovirus inh: -1; L major viab: 3; Wee1 stabilizer: -4; PKD1 kinase inh: -2; CHOP inh: 25; Rad51 HR inh: 10

What do the screens show for `C#CCNC(=O)C1=C[C@@H](C2CC2)C[C@@H](OCc2ccc(CO)cc2)O1`?
Arbovirus inh: 8; L major viab: -1; Wee1 stabilizer: -3; PKD1 kinase inh: 0; CHOP inh: 6; Rad51 HR inh: -7

Results for CCCCSC(=S)NC1CCS(=O)(=O)C1 (stereo unspecified) ?
Arbovirus inh: 0; L major viab: 95*; Wee1 stabilizer: -1; PKD1 kinase inh: -5; CHOP inh: 11; Rad51 HR inh: 1

Results for COc1cc(OC)cc(C(=O)N(CCCN2C(=O)c3cccc4cccc(c34)C2=O)c2cccc(OC)c2)c1 ?
Arbovirus inh: 15; L major viab: 44; Wee1 stabilizer: 1; PKD1 kinase inh: -14; CHOP inh: 29; Rad51 HR inh: -1

Results for Cc1ccc(Cl)c(NC(=O)CN2CCNC(=O)C2)c1Cl ?
Arbovirus inh: 1; L major viab: -7; Wee1 stabilizer: 4; PKD1 kinase inh: 4; CHOP inh: -2; Rad51 HR inh: -2

What do the screens show for `O=C(/C(C=Nc1ccc(F)cc1)=C(/O)c1ccco1)C(F)(F)F`?
Arbovirus inh: -10; L major viab: 2; Wee1 stabilizer: 1; PKD1 kinase inh: -2; CHOP inh: 2; Rad51 HR inh: -7

Results for CC1CCc2cc(F)cc3c(O)c(C(=O)NCC4CCCO4)c(=O)n1c23 (stereo unspecified) ?
Arbovirus inh: -18; L major viab: -5; Wee1 stabilizer: -1; PKD1 kinase inh: -3; CHOP inh: 77*; Rad51 HR inh: -3

How did COCCCN1CCN(C2Cc3ccccc3Sc3ccc(Cl)cc32)CC1 (stereo unspecified) do in these assays?
Arbovirus inh: -36; L major viab: 78*; Wee1 stabilizer: 2; PKD1 kinase inh: -2; CHOP inh: 45

How did CCOc1ccccc1N(CC(=O)Nc1cc(OC)ccc1OC)S(C)(=O)=O do in these assays?
Arbovirus inh: -8; L major viab: 84*; Wee1 stabilizer: -2; PKD1 kinase inh: -5; CHOP inh: -13; Rad51 HR inh: -7

Results for COC(=O)c1onc(-c2c(C)cc(C)cc2C)c1C(=O)OC ?
Arbovirus inh: 10; L major viab: 8; Wee1 stabilizer: 0; PKD1 kinase inh: 0; CHOP inh: -1; Rad51 HR inh: -4

How did C=CCN1C(=O)CSc2ccc(C(=O)NCCC3=CCCCC3)cc21 do in these assays?
Arbovirus inh: 13; L major viab: 76*; Wee1 stabilizer: -1; PKD1 kinase inh: -5; CHOP inh: 63

How did COC(=O)c1ccc(CSc2nnc(C)n2N)o1 do in these assays?
Arbovirus inh: -3; L major viab: -3; Wee1 stabilizer: 5; PKD1 kinase inh: 9; CHOP inh: -11

Results for COCCNCCCOc1ccc(C)cc1Br ?
Arbovirus inh: -12; L major viab: 28; Wee1 stabilizer: -2; PKD1 kinase inh: -11; CHOP inh: 18; Rad51 HR inh: 1

What do the screens show for `Cc1ccc(NC(=O)C2c3ccccc3Oc3ccccc32)c(C)c1`?
Arbovirus inh: -1; L major viab: 3; Wee1 stabilizer: 0; PKD1 kinase inh: 8; CHOP inh: 48; Rad51 HR inh: 2

Results for CCN1CCN(c2cc(C)c3cc(NC(=O)c4cnccn4)ccc3n2)CC1 ?
Arbovirus inh: 13; L major viab: 16; PKD1 kinase inh: -11; CHOP inh: -15; Rad51 HR inh: -5

How did Fc1ccc(-n2ncc3c(SCc4cccnc4)ncnc32)cc1 do in these assays?
Arbovirus inh: -1; L major viab: -5; Wee1 stabilizer: -1; PKD1 kinase inh: 5; CHOP inh: 52; Rad51 HR inh: -2

How did O=S(=O)(c1ccc2c(c1)C(=NO)c1cc(S(=O)(=O)N3CCCCC3)ccc1-2)N1CCCCC1 do in these assays?
Arbovirus inh: -41; L major viab: 42; Wee1 stabilizer: 0; PKD1 kinase inh: -7; Rad51 HR inh: -1

Screens deposited in PubChem by several laboratories.
